Laboratory results reported in PMC5767168 (The Biochemical journal, 2011).

Columns and labels:
[1] = CD spectroscopy of conformational transition in DMEM; format: physicochemical; details: 10 μM peptide, 37°C
How it was run: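 Peptide was dissolved in 60 mM NaOH, diluted into cell culture medium and sonicated 1 min. It was then incubated at 10 μM in DMEM without serum or cells at 37°C. Conformation was followed by CD periodically over several days.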

[2] = Electron microscopy of fibril formation in phosphate buffer; format: physicochemical; details: sodium phosphate pH 7.4, 25°C, 96 h
How it was run: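 HFIP-treated peptide was dissolved in 60 mM NaOH, sonicated and diluted in sodium phosphate (pH 7.4). It was incubated at 25°C with orbital agitation at 200 rev./min. Aliquots were applied to glow-discharged carbon-coated Formvar grids for 20 min, fixed in 2.5% glutaraldehyde for 4 min, stained with 1% uranyl acetate for 3 min, air-dried and imaged by TEM. Three independent experiments were run.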

[3] = CD spectroscopy of conformational transition in phosphate buffer; format: physicochemical; details: 10 μM peptide, 10 mM sodium phosphate pH 7.4, 25°C; for appearance of the solution at 48–72 h of incubation: agitation; for kinetics of conformational transition by CD, in words: agitation 200 rev./min
How it was run: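 HFIP-treated peptide films were dissolved in 60 mM NaOH, diluted with water, sonicated 1 min, then diluted with 20 mM sodium phosphate (pH 7.4) to 10 μM. Samples were incubated at 25°C with orbital agitation at 200 rev./min. CD spectra (190–260 nm, 1-mm path) were taken every 2 h for 12 h, then at 24, 48 and 72 h, and background-subtracted. Three independent experiments were run.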

[4] = tested on: rat primary hippocampal neurons; experiment: Dendritic spine morphology, DiI staining; format: cell-based; details: for induction of dendritic varicosities: 3 μM peptide, 72 h
[5] = Electron microscopy of fibril formation in DMEM; format: physicochemical; details: 10 μM peptide, 37°C
How it was run: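 Peptide was dissolved in 60 mM NaOH, diluted into cell culture medium and sonicated 1 min. It was then incubated at 10 μM in DMEM without serum or cells at 37°C. Morphology was examined by electron microscopy periodically over several days, including 24 and 48 h.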

Substance	appearance of the solution at 48–72 h of incubation [3]	induction of dendritic varicosities [4]	kinetics of conformational transition by CD, in words [3]	time by which the fibrillation process appeared complete (electron microscopy) [5]	other results
[Met(O)^35]Aβ40 [Aβ40-sulfoxide]	free of particulate material or precipitates	–	–	–	kinetics of conformational transition by CD in medium, in words [1]: somewhat slower; abundance of fibrils by electron microscopy [2]: scarce relative to those of WT Aβ40 or Aβ40-sulfone
[Met(O)^35]-Aβ42 [Aβ42-sulfoxide]	–	little induction of varicosities	did not change during the first 24 h	–	–
[Met(O2)^35]Aβ42 [Aβ42-sulfone]	–	abundant varicosities	behaved similarly to WT Aβ42	≤ 24 h	–
Aβ42: Aβ (amyloid β-protein) comprising 42 amino acids, wild-type	–	abundant varicosities	–	≤ 24 h	effect at 10 μM in the dendritic spine assay ([4]; 10 μM peptide, initial experiments): overt cell death
[Met(O2)^35]Aβ40 [Aβ40-sulfone]	free of particulate material or precipitates	–	–	–	–
